MEKK2mut PB1 HTS: signal of MEK5 binding to mutant human MEKK2 PB1 domain; 0.35% of 290,000 active; percent response, % at 10 µM; bead flow cytometry, Alexa488-MEK5 binding to MEKK2 mutant; in the data active means percent response above about 24%, passing the limit was not always enough
MEKK2 WT-MEK5: raises or lowers MEK5 binding to wildtype human MEKK2 PB1 domain. bead flow cytometry, Alexa488-MEK5 binding to MEKK2 WT; actives lie on both sides. binding response (% of control), % at 10 µM. 1.1% of 290,000 active; in the data active means binding response below about 67% or above about 130%
Arr AP2 block: inhibitors of human beta-arrestin and AP2 interaction. inhibition, % at 10 µM. 0.31% of 340,000 active. AID 504490. FITC-arrestin peptide / GST-AP2 beads, flow cytometry; AP2 beta2 appendage carries R879A mutation;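 active means inhibition above a set limit, near 3 SD of compounds lacking own fluorescence, cut at about 54% in these data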;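 further: plate controls were DMSO wells for no effect and 5 µM unlabelled arrestin peptide for full effect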
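Material – GST-tagged AP2 beta2-adaptin appendage (R879A) on 4 µm glutathione beads · Probe or stimulus – fluorescein-tagged arrestin peptide at 50 nM final · Timing – 12 min plus 1 h, RT · Detection – bead flow cytometry, FITC channel · Read-out basis – inhibition as reduced fluorescein signal on beads, percent · Medium – PBS plus Tween 20 (0.05%) and BSA (0.1%)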
MEKK3 PB1 HTS: modulators (inhibitors or enhancers) of MEK5 binding to human MEKK3 PB1 domain | bead-based flow cytometry, Alexa488-MEK5 binding to MEKK3; actives lie on both sides; 0 = blocked by unlabeled MEK5, 100 = vehicle | Q99759 | binding response (% of control), % at 10 µM | 1.4% of 290,000 active;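 active means binding response more than 3 SD above or below the average of its plate-row segment, actives on both sides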;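 further: Alexa488 bead fluorescence after subtracting the streptavidin-only scavenger bead signal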
Target sequence (Q99759 whole entry, looked up, the tested form may be a part): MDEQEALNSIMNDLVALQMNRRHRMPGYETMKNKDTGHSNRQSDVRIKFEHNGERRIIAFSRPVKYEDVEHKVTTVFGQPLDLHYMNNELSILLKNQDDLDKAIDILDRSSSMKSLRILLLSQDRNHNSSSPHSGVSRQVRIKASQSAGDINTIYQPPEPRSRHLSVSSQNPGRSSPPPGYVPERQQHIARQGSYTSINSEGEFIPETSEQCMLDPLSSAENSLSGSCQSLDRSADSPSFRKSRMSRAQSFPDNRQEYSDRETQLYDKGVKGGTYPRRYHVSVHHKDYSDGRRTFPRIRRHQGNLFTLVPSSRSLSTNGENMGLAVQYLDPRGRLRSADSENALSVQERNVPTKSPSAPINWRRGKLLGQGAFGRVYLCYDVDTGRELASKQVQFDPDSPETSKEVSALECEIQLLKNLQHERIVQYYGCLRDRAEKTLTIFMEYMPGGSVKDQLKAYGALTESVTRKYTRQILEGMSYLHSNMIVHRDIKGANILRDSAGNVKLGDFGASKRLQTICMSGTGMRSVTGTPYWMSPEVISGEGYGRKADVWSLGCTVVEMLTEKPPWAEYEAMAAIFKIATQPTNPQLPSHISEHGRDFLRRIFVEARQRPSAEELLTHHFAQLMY
MEKK2wt confirm: raises or lowers MEK5 binding to wildtype human MEKK2, retest | shares compounds with MEKK3 PB1 HTS | bead flow cytometry, Alexa488-MEK5 binding to MEKK2 WT; actives lie on both sides | binding response (% of control), % at 10 µM | 2.4% of 5,900 active | AID 1892; in the data active means binding response below about 16% or above about 210%; inactive means in between
MEKK2mut-MEK5: signal of MEK5 binding to mutant human MEKK2, retest. shares compounds with MEKK3 PB1 HTS. bead flow cytometry, Alexa488-MEK5 binding to MEKK2 mutant. percent response, % at 10 µM. 2% of 5,900 active; in the data active means percent response mostly above about 71%, no sharp cut-off; inactive means mostly below about 38%;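 further: higher means compound restores mutant binding toward wildtype level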
MEKK3-MEK5 inh: confirmation of inhibitors of MEK5 binding to human MEKK3. shares compounds with MEKK3 PB1 HTS. bead flow cytometry, Alexa488-MEK5 binding to MEKK3; hits give low values. binding response (% of control), % at 10 µM. 1.8% of 5,900 active;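 active means binding response below 72% of control, or above a set upper limit, though filed actives all read lower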;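 further: 100% = DMSO only wells and 0% = binding blocked by excess unlabeled MEK5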
Numbers without * were called inactive; / = no result shown; [ ] = remark or other dose. Shown are actives, neighbours in structure and some others; about 2.3% of the full set was active somewhere.

SMILES	MEKK2mut PB1 HTS	MEKK2 WT-MEK5	Arr AP2 block	MEKK3 PB1 HTS	MEKK2wt confirm	MEKK2mut-MEK5	MEKK3-MEK5 inh
Cc1cc(N/N=C/c2cccc(F)c2)nc(NCc2ccccc2)n1	25.0	140.0*	34.0	96.0	138.0	26.0	106.0
O=C(Cn1cc(SCc2cccc(Cl)c2)c2ccccc21)N1CCOCC1	1.0	111.0	-11.9	140.0*	101.0	-17.0	98.0
COc1ccc(C(=O)OCC(=O)Nc2c(C)n(C)n(-c3ccccc3)c2=O)cc1OC	/	/	-6.3	/	/	/	/
Cc1cccc(-c2cc3nc4c(c(N5CCOCC5)n3n2)CCCC4)c1	-3.0	97.0	29.8	94.0	/	/	/
CCN(CC)CCN(C(=O)c1ccc2c(c1)OCCO2)c1nc2c(Cl)cccc2s1	21.0	132.0	-8.4	108.0	/	/	/
O=C(N/N=C/c1ccc(Br)cc1)c1ccc(NC(=O)c2ccccc2)cc1	/	/	10.7	/	/	/	/
COc1ccc(C[C@H]2CN3C(=NC[C@@H]3Cc3ccc(O)cc3)N2C[C@H](C)NC(=O)c2ccc(C)c(Br)c2)cc1	80.0*	157.0*	-4.4	117.0	4.0*[inhibitor]	-47.0	2.0*
CCC(C)NC(=O)c1cc2c(=O)[nH]c3ccc(C)cc3c2s1 (stereo not given)	3.0	101.0	-6.4	103.0	/	/	/
O=C(NCCN1CCCCCC1)c1ccc(CS(=O)(=O)c2ccc(Br)cc2)o1	26.0*	169.0*	5.1	99.0	183.0	59.0	113.0
CCOC(=O)C1CCN(C(=O)COC(=O)COc2ccc(Cl)cc2)CC1	-17.0	53.0	26.1	37.0*[inhibitor]	100.0	-6.0	101.0
CCCn1c(SCC(=O)Nc2nccs2)nnc1-c1cccnc1	-6.0	97.0	3.8	93.0	/	/	/
CCCCC(=O)NCCNc1nc2c(c(=O)n(C)c(=O)n2C)n1Cc1ccc(F)cc1	1.0	101.0	16.8	104.0	/	/	/
Cc1sc(N/N=C/c2ccco2)nc1-c1ccccc1	-1.0	98.0	-7.5	131.0*	106.0	5.0	103.0
FC(F)(F)c1nnc2ccc(N3CCCCCC3)nn12	-14.0	91.0	1.8	81.0*[inhibitor]	98.0	-2.0	100.0
Cc1ccc(C(=O)NCC(=O)Nc2ccncc2)s1	7.0	106.0	-10.6	102.0	/	/	/
COc1ccccc1CNC(=S)Nc1ccc2nc(N3CCN(C)CC3)cc(C)c2c1	22.0	138.0*	-16.4	105.0	141.0	9.0	101.0
CN(C)C(CNC(=O)c1cc(S(=O)(=O)N2CCOCC2)ccc1F)c1cccs1 (stereo not given)	/	/	2.1	/	/	/	/
CN1C(=O)N(C)C2(c3ccccc3)N(C)C(=O)NC12c1ccccc1 (stereo not given)	-17.0	50.0	2.2	35.0*[inhibitor]	101.0	6.0	101.0
C#CCOCCOCCOCCNc1nc(N2CCN(C(=O)[C@H]([C@@H](C)CC)n3cc([C@@H](N)Cc4ccc(O)cc4)nn3)CC2)nc(N2CCN(C(=O)[C@H]([C@@H](C)CC)n3cc([C@@H](N)Cc4ccc(O)cc4)nn3)CC2)n1	31.0	151.0*	-3.5	108.0	136.0	15.0	104.0
COc1ccccc1OCC(=O)Nc1ccc2c(c1)OCO2	0.0	103.0	15.4	100.0	/	/	/
NC(=O)C1(Nc2ccc(Cl)cc2)CCCC1	/	/	32.1	/	/	/	/
CCN(CC)CCNC(=O)CNC(=O)c1nn(-c2ccc(OC)cc2OC)c(=O)c2ccccc12	1.0	108.0	46.6	101.0	/	/	/
COc1cc(OC)c(NS(=O)(=O)c2cc3[nH]c(=O)c(=O)[nH]c3cc2C)cc1Cl	-4.0	100.0	-6.6	99.0	/	/	/
O=C(N/N=C\c1cn[nH]c1-c1ccc(Cl)cc1)c1cccs1	-30.0	60.0*[inhibitor]	8.4	71.0*[inhibitor]	108.0	13.0	108.0
Cc1ccccc1OCCNc1cc(N2CC(C)NC(C)C2)ccc1[N+](=O)[O-] (stereo not given)	47.0	198.0*	-6.8	120.0	137.0	31.0	100.0
SMILES	MEKK2mut PB1 HTS	MEKK2 WT-MEK5	Arr AP2 block	MEKK3 PB1 HTS	MEKK2wt confirm	MEKK2mut-MEK5	MEKK3-MEK5 inh
O=C(O)CCC(=O)N1N=C(c2c(-c3ccccc3)c3cc(Cl)ccc3[nH]c2=O)CC1c1cccs1 (stereo not given)	1.0	105.0	3.0	134.0*	102.0	-3.0	101.0
COCCNC(=O)C(c1ccccc1)N(C(=O)Cn1nnc2ccccc21)c1cccnc1 (stereo not given)	10.0	110.0	-3.3	108.0	/	/	/
O=C(C1=C[C@@H](c2coc3ccccc3c2=O)C[C@@H](OCc2ccc(CO)cc2)O1)N1CCOCC1	1.0	101.0	34.8	82.0*[inhibitor]	97.0	-3.0	98.0
CCOC(=O)c1c(NC(C)=O)sc2c(O)c(Br)cc(Br)c12	0.0	105.0	-5.9	132.0*	73.0	-15.0	76.0
O=C(Nc1ccc(F)cc1)Nc1nnc(-c2ccco2)s1	-2.0	96.0	1.4	95.0	/	/	/
CCc1nc(N2CCN(C(=O)CCl)CC2)c2c3c(sc2n1)CC(C)CC3 (stereo not given)	39.0*	153.0*	-16.7	111.0	141.0	25.0	100.0
CCn1ccc(C(=O)Nc2ccccc2SC)n1	-5.0	99.0	32.4	93.0	/	/	/
N#CCC(=O)Nc1ccc(C(=O)OCC(=O)Nc2ccccc2-c2ccccc2)cc1	33.0	121.0	-20.9	141.0*	103.0	2.0	102.0
C=C(C)CN=c1scc(C)n1/N=C/c1ccco1	-9.0	85.0	2.3	77.0*[inhibitor]	73.0	-11.0	73.0
CN(Cc1ccc(OC(F)F)cc1)C(=O)c1cccc(S(=O)(=O)N2CCN(Cc3ccccc3)CC2)c1	/	/	-0.2	/	/	/	/
COC(=O)C1=C(C)Nc2nnnn2C1c1cc(OC)ccc1OC (stereo not given)	-1.0	98.0	14.2	99.0	/	/	/
O=C(CCS(=O)(=O)c1ccc(Br)cc1)Nc1ccc(Br)cc1F	-3.0	92.0	-15.5	91.0	/	/	/
COc1ccc(CNC(=O)CNS(=O)(=O)c2cccs2)cc1	3.0	101.0	-6.8	102.0	/	/	/
COC(=O)c1ccccc1NC(=O)C1CC(=O)N(c2ccc(F)cc2)C1 (stereo not given)	-6.0	98.0	4.5	99.0	/	/	/
CCOC(=O)c1c(C)n(C)c2ccc(OC)c(NC(=O)CN3CCN(C4CCCCC4)CC3)c12	-5.0	102.0	24.2	99.0	/	/	/
NNC(=O)c1oc2ccccc2c1-n1cccc1	4.0	121.0	-10.7	143.0*	94.0	-6.0	95.0
CCN(Cc1ccccc1)S(=O)(=O)c1ccc(C(=O)N(CCCN(C)C)c2nc3c(C)c(C)ccc3s2)cc1	/	/	-12.7	/	/	/	/
CCOC(=O)CCC(NC(=O)CCCCC(=O)NC(CCC(=O)OCC)C(=O)OCC)C(=O)OCC (stereo not given)	1.0	107.0	6.6	130.0*	106.0	0.0	103.0
COc1cccc(NC(=O)CN(c2cccc(OC)c2)S(C)(=O)=O)c1	-3.0	98.0	-20.8	102.0	/	/	/
Cc1cc(C)c2[nH]c(O)c(N=NC(=S)NCC3CCCO3)c2c1 (stereo not given)	-7.0	84.0	-0.8	76.0	/	/	/
CCCCNC(=O)C1C2C=CC(C2)C1C(=O)O (stereo not given)	0.0	110.0	4.0	149.0*	96.0	-7.0	97.0
COc1cc(CN2CCN(c3ccccc3C)CC2)cc([N+](=O)[O-])c1O	-16.0	49.0*[inhibitor]	1.0	62.0*[inhibitor]	101.0	2.0	100.0
O=S(=O)(c1ccc(Br)cc1F)N1CCC(O)CC1	/	/	-15.3	/	/	/	/

Screening results as filed in PubChem BioAssay.
